Source: ChEMBL document CHEMBL3739300, “Chemical Constituents from the Fruiting Bodies of Hexagonia apiaria and Their Anti-inflammatory Activity” (J Nat Prod, 2015)
Active and inactive are the calls of the source. No cut-off for these calls is given here.

Key:
Assay type in all cases: functional, cell-based
[1] = Antiinflammatory activity in human neutrophils assessed as inhibition of FMLP/CB-induced superoxide anion generation by spectrophotometry; details: Neutrophil
Procedure, shortened: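 Neutrophils from healthy donors (20−30 y) isolated by dextran sedimentation, Ficoll (1.077 g/mL) centrifugation and hypotonic lysis, kept in Ca2+-free HBSS pH 7.4 at 4 °C. Cells (6 × 10^5/mL) with 0.5 mg/mL ferricytochrome c and 1 mM Ca2+, 37 °C 2 min, drug or 0.1% DMSO 5 min. Stimulated with 100 nM FMLP after 1 μg/mL cytochalasin B, 3 min. SOD-inhibitable (100 U/mL) absorbance at 550 nm; IC50, n = 3−4.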

[2] = (§1) Antiinflammatory activity in human neutrophils assessed as inhibition of FMLP/CB-induced elastase release; details: Neutrophil
Procedure, shortened: (§2)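 Donor neutrophils (isolated by dextran, Ficoll, hypotonic lysis; Ca2+-free HBSS pH 7.4) at 6 × 10^5/mL with 100 μM MeO-Suc-Ala-Ala-Pro-Val-p-nitroanilide. Equilibrated 37 °C 2 min, drug or 0.1% DMSO vehicle 5 min, then activated with 100 nM FMLP plus 0.5 μg/mL cytochalasin B. Absorbance at 405 nm monitored continuously; percent of FMLP/CB-activated drug-free control; IC50, n = 3−4.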

Neutrophil = assay: as §1; procedure, shortened: as §2

Row | SMILES | IC50 [1] | IC50 [2] | inhibition (Neutrophil)
1 | CC1=C(C)C2(C[C@@H](C)[C@H]3[C@@H](C[C@@]4(C)C5=C(CC[C@]34C)[C@@]3(C)CC[C@@H](OC(=O)CC(=O)O)C(C)(C)[C@@H]3CC5)O2)OC1=O (some centres not stated) | 1.9 µM | 4.3 µM | –
2 | O=c1cc(N2CCOCC2)oc2c(-c3ccccc3)cccc12 [LY-294002] | 0.4 µM | 1.5 µM | –
3 | CC1=C(C)C2(C[C@@H](C)[C@H]3[C@@H](C[C@@]4(C)C5=C(CC[C@]34C)[C@@]3(C)CC[C@@H](O)C(C)(C)[C@@H]3CC5)O2)OC1=O (some centres not stated) | > 10 µM | – | inactive

Continued, in another order:

Row | IC50 [1] | IC50 [2] | SMILES | inhibition (Neutrophil)
4 | > 10 µM | – | CC1=C(C)C2(C[C@@H](C)[C@H]3[C@@H](C[C@@]4(C)C5=C(CC[C@]34C)[C@@]3(C)CC[C@@H](O)[C@@](C)(C=O)[C@@H]3CC5)O2)OC1=O (some centres not stated) | inactive
5 | 6 µM | > 10 µM | C=C(CC[C@@H](C(=O)O)[C@H]1CC[C@@]2(C)C3=C(CC[C@]12C)[C@@]1(C)C[C@H](O)[C@H](O)C(C)(C)[C@@H]1CC3)C(C)C | –
6 | > 10 µM | – | COC(=O)CC(=O)O[C@@H]1CC[C@]2(C)C3=C(CC[C@H]2C1(C)C)[C@]1(C)C[C@H]2OC4(C[C@@H](C)[C@@H]2[C@@]1(C)CC3)OC(=O)C(C)=C4C (some centres not stated) | inactive
